Experimental data from ChEMBL document CHEMBL1140701, “Synthesis, conformational analysis, and biological evaluation of 1-hexylindolactam-V10 as a selective activator for novel protein kinase C isozymes” (J Med Chem, 2008).
The source made the active and inactive calls. The calls are words filed in the database; no cut-off is given here.

Tests used:
[1] = molecular target: T1, Protein kinase C beta type (Homo sapiens, UniProt P05771); assay: Displacement of [3H]PDBu from PKCbeta C1A domain at 10 uM
In short: (§1)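 Competition for specific [3H]PDBu (20 nM, 16.3 Ci/mmol) binding to C1 peptide (10–40 nM) was tested with a single 10 µM competitor. The buffer was 50 mM Tris-maleate (pH 7.4 at 4 °C) with 50 µg/mL dioleoylphosphatidylserine and 3 mg/mL bovine γ-globulin.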
Target sequence in this assay (P05771 2-671 limits assumed): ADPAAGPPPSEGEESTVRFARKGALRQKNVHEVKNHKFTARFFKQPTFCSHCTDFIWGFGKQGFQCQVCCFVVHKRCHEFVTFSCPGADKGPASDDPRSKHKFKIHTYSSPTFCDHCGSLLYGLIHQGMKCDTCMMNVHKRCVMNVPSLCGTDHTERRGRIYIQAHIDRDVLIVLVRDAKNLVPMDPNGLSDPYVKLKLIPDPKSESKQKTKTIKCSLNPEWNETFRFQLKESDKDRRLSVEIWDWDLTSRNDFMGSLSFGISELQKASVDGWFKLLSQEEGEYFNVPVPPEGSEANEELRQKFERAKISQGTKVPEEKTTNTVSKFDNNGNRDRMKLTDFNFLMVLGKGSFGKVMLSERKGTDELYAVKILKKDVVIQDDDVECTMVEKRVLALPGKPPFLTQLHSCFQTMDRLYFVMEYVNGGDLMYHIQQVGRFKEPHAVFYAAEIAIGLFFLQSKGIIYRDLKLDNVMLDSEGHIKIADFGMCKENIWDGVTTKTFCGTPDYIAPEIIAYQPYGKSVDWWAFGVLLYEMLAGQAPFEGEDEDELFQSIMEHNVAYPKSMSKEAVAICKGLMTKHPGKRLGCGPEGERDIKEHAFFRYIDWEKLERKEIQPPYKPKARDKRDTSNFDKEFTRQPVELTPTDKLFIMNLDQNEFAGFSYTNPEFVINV

[2] = molecular target: T1, Protein kinase C beta type; assay: Displacement of [3H]PDBu from PKCbeta C1B domain at 10 uM; in short: as §1
Target sequence in this assay (P05771 2-671 limits assumed): as above

[3] = molecular target: T2, Protein kinase C alpha type (Homo sapiens, UniProt P17252); assay: Displacement of [3H]PDBu from PKCalpha C1A domain
In short: (§2)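 [3H]PDBu (20 nM, 16.3 Ci/mmol) competition binding with synthetic PKC C1 peptides (10–40 nM) in 50 mM Tris-maleate pH 7.4 at 4 °C, with 50 µg/mL phosphatidylserine, 3 mg/mL bovine γ-globulin and varied inhibitor concentrations. IC50 is the concentration giving 50% inhibition of specific binding. Ki derived by the Sharkey–Blumberg method. SD from at least two separate experiments.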

[4] = molecular target: T2, Protein kinase C alpha type; assay: Displacement of [3H]PDBu from PKCalpha C1B domain; in short: as §2
[5] = molecular target: T1, Protein kinase C beta type; assay: Displacement of [3H]PDBu from PKCbeta C1A domain; in short: as §2
Target sequence in this assay (P05771 whole entry, the tested form may be a part): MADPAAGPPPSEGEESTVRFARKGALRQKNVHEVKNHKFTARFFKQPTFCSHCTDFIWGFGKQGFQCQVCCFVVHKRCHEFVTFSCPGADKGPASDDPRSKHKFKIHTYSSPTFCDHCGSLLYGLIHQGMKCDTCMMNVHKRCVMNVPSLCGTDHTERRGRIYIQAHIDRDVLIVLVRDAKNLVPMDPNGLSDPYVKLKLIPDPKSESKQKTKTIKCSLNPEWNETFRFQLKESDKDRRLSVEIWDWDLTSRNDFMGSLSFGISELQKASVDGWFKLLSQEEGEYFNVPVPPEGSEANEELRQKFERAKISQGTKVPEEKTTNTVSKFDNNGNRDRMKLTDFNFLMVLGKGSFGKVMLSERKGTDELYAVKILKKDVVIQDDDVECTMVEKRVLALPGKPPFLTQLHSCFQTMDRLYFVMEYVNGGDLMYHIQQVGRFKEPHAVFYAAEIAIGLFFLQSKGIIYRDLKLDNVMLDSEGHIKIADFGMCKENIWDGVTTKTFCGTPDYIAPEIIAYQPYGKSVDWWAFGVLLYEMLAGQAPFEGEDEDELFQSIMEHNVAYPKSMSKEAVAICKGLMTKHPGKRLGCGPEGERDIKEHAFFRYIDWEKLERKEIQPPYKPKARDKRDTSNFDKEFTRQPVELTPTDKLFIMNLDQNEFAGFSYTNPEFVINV

[6] = molecular target: T1, Protein kinase C beta type; assay: Displacement of [3H]PDBu from PKCbeta C1B domain; in short: as §2
Target sequence in this assay (P05771 whole entry, the tested form may be a part): as above

[7] = molecular target: T3, Protein kinase C gamma type (Homo sapiens, UniProt P05129); assay: Displacement of [3H]PDBu from PKCgamma C1A domain; in short: as §2
[8] = molecular target: T3, Protein kinase C gamma type; assay: Displacement of [3H]PDBu from PKCgamma C1B domain; in short: as §2
[9] = molecular target: Protein kinase C delta type (Homo sapiens, UniProt Q05655); assay: Displacement of [3H]PDBu from PKCdelta C1B domain; in short: as §2
[10] = molecular target: T4, Protein kinase C epsilon type (Homo sapiens, UniProt Q02156); assay: Displacement of [3H]PDBu from PKCepsilon C1B domain
T4 sequence (Q02156 whole entry): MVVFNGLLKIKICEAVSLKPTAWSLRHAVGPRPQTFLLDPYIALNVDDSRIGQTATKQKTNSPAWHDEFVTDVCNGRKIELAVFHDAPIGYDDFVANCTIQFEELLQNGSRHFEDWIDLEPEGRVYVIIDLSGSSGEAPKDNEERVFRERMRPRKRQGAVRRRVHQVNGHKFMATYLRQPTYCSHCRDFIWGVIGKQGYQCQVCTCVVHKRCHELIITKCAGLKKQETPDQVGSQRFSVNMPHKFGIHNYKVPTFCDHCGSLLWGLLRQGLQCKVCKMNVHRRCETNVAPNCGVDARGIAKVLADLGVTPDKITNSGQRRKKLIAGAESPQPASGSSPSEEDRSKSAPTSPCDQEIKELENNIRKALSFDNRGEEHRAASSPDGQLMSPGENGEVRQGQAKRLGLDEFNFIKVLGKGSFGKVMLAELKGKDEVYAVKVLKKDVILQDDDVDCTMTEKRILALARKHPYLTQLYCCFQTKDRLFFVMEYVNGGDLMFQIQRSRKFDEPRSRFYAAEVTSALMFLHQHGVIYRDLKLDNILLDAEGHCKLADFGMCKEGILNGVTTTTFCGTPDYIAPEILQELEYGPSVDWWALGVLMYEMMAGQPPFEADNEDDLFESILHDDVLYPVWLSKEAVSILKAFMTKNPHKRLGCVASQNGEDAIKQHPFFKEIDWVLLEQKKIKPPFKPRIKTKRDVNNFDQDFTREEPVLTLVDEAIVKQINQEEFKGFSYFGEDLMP
In short: (§3)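 Synthetic PKC C1 peptides (10–40 nM; about 3 nM properly folded, estimated from earlier Scatchard Bmax) were incubated with 20 nM [3H]PDBu (16.3 Ci/mmol) in 50 mM Tris-maleate (pH 7.4 at 4 °C). The mix also held 50 µg/mL 1,2-dioleoyl-sn-glycero-3-phospho-L-serine, 3 mg/mL bovine γ-globulin and varied inhibitor. IC50 came from probit analysis and Ki from the Sharkey–Blumberg method.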

[11] = molecular target: Protein kinase C eta type (Homo sapiens, UniProt P24723); assay: Displacement of [3H]PDBu from PKCeta C1B domain; in short: as §3
[12] = molecular target: Protein kinase C theta type (Homo sapiens, UniProt Q04759); assay: Displacement of [3H]PDBu from PKCtheta C1B domain; in short: as §3
[13] = Displacement of [3H]PDBu from PKCdelta C1B P11dfP mutant; in short: as §2
[14] = Displacement of [3H]PDBu from PKCgamma C1A P11dfP mutant; in short: as §2
[15] = Selectivity ratio of PKCdelta C1B domain over PKCdelta C1B P11dfP mutant
[16] = Selectivity ratio of PKCgamma C1A domain over PKCgamma C1A P11dfP mutant

Protein kinase C delta type, sequence (Q05655 whole entry, the tested form may be a part): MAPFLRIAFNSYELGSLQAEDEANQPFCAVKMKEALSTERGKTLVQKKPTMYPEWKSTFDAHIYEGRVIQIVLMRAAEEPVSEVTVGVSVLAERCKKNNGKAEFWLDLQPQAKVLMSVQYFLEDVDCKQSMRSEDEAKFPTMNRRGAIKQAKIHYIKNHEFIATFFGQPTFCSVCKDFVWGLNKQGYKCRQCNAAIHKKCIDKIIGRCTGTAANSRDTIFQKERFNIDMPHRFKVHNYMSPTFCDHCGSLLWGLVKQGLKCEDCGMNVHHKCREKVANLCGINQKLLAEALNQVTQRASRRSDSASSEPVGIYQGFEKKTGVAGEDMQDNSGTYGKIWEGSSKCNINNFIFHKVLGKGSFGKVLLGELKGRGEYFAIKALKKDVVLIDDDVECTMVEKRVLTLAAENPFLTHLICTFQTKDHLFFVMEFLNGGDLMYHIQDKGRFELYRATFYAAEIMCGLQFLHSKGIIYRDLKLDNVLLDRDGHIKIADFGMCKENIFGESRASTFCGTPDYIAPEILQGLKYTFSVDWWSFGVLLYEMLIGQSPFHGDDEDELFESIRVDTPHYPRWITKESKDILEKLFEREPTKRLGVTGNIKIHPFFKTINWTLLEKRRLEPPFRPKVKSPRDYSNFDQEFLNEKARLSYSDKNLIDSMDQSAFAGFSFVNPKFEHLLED
Protein kinase C eta type, sequence (P24723 whole entry, the tested form may be a part): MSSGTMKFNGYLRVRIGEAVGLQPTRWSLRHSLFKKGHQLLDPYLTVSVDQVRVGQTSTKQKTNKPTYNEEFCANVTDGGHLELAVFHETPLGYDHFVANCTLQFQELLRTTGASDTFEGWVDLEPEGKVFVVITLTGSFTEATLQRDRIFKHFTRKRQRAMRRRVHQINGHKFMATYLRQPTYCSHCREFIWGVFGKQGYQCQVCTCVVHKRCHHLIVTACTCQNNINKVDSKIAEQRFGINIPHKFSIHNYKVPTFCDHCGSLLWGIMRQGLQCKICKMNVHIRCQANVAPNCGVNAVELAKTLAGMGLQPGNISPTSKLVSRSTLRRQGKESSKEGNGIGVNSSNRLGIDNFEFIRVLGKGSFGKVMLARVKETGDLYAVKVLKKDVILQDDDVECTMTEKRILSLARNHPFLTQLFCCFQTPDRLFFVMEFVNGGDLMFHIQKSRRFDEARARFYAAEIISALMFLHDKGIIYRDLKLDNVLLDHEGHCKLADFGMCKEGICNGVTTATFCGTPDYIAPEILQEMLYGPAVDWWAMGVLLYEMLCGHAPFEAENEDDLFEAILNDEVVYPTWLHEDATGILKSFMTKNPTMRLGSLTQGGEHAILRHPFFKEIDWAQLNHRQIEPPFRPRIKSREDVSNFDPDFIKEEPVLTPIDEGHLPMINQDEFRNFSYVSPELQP
Protein kinase C theta type, sequence (Q04759 whole entry, the tested form may be a part): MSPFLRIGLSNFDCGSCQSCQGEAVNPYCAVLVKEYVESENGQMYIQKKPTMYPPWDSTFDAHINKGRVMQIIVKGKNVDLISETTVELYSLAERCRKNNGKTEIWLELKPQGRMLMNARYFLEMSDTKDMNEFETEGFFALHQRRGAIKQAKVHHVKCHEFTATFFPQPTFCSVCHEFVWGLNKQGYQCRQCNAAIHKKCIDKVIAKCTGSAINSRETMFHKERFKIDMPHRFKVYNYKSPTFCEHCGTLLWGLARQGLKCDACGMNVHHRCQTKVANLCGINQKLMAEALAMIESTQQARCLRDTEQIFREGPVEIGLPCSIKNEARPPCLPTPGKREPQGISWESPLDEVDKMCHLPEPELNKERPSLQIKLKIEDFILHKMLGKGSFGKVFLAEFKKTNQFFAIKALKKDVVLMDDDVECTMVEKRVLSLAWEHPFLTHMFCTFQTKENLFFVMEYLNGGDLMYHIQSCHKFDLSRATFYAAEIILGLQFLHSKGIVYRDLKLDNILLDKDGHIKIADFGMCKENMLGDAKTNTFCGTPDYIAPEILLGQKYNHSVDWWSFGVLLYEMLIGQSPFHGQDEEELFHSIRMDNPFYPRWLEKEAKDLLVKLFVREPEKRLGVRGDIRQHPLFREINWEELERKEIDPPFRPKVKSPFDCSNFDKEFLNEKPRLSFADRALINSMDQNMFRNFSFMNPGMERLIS

Structure (SMILES): CCCCCCn1c(Br)c2c3c(cccc31)N(C)[C@@H](C(C)C)C(=O)N[C@H](CO)CC2
- Activity [1]: inactive
- Activity [2]: inactive

Structure (SMILES): CCCCCCn1cc2c3c(cccc31)N(C)[C@@H](C(C)C)C(=O)N[C@H](CO)CC2
- Ki [3]: 6700 nM
- Ki [4]: > 10000 nM
- Ki [5]: 9200 nM
- Ki [6]: 440 nM
- Ki [7]: 11000 nM
- Ki [8]: 420 nM
- Ki [9]: 15 nM
- Ki [10]: 29 nM
- Ki [11]: 25 nM
- Ki [12]: 12 nM
- Ki [13]: 120 nM
- Ki [14]: 14000 nM
- Ratio Ki [15]: 8
- Ratio Ki [16]: 1.3

Structure (SMILES): CCCCCCn1cc2c3c(cccc31)N(C)[C@@H](C(C)C)C(=O)N[C@H](CO)C2
- Ki [3]: 5.8 nM
- Ki [4]: 43 nM
- Ki [5]: 9.8 nM
- Ki [6]: 11 nM
- Ki [7]: 15 nM
- Ki [8]: 39 nM
- Ki [9]: 0.46 nM
- Ki [10]: 0.47 nM
- Ki [11]: 0.34 nM
- Ki [12]: 1.4 nM
- Ki [13]: 3.7 nM
- Ki [14]: 71 nM
- Ratio Ki [15]: 8
- Ratio Ki [16]: 4.7

Structure (SMILES): CC(C)[C@H]1C(=O)N[C@H](CO)Cc2c[nH]c3cccc(c23)N1C [INDOLACTUM]
- Ki [3]: 21 nM
- Ki [5]: 19 nM
- Ki [7]: 89 nM
- Ki [8]: 59 nM
- Ki [9]: 11 nM
- Ki [13]: 130 nM
- Ki [14]: 690 nM
- Ratio Ki [15]: 11.8
- Ratio Ki [16]: 7.8

Structure (SMILES): CC(C)[C@H]1C(=O)N[C@H](CO)Cc2ccccc2N1C
- Ki [7]: 3100 nM
- Ki [9]: 410 nM
- Ki [13]: 436 nM
- Ki [14]: 2500 nM
- Ratio Ki [15]: 1.1
- Ratio Ki [16]: 0.8

Structure (SMILES): CCCCCCn1cc2c3c(c(Cl)ccc31)N(C)[C@@H](C(C)C)C(=O)N[C@H](CO)CC2
- Activity [1]: inactive
- Activity [2]: inactive
